Measured values: the EternaBench riboswitch data

Tested on: MS2 coat protein
Experiment: apparent Kd, MS2 coat protein; higher = weaker binding; RNA-MaP array; theophylline 2 mM where present
Method in brief: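 Stalled E. coli RNA polymerase transcribed the designs on Illumina sequencing-chip clusters. SNAP-549-labelled MS2 coat protein was titrated from 0.7 or 1.5 nM, doubling to 3 µM, without and then with constant ligand, in 100 mM Tris-HCl pH 7.5, 80 mM KCl, 4 mM MgCl2, BSA, DTT, yeast tRNA and Tween-20. Per-cluster binding curves were fitted to green signal normalised to red-channel RNA signal and control-cluster median Fmax. The apparent Kd is the median of the filtered fits.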

[1] = designed as: OFF switch for theophylline, no ligand
[2] = ligand present: theophylline, designed as: OFF switch for theophylline
[3] = designed as: ON switch for theophylline, no ligand
[4] = ligand present: theophylline, designed as: ON switch for theophylline

| Sequence | apparent Kd [1] | apparent Kd [2] | apparent Kd [3] | apparent Kd [4] |
| --- | --- | --- | --- | --- |
| AGCCUAUUACAUGAGGAUCACCCAUGUGAUACCAGUCAGGAAACUGACCCUUGGCAGCGCAUGAGGAUCACCCAUGCGCGAGGCA | 0.011 µM | 0.0119 µM |  |  |
| AAAGAUACCAGAGAUACCAGCCAAAAUUAAAAUAAAACCUCACAUGAGGAUCACCCAUGUGGCCCUUGGCAGCUCCCUUGGCAGC | 0.0125 µM | 0.0537 µM |  |  |
| AGACAUGAGGAUCACCCAUGUAGUACGGAUACCAGAUCCAGAUUUAUCCCUUGGCAGCUGUGGUACAGCGUUGCAACGCUCCUAG | 0.0175 µM | 0.0175 µM |  |  |
| GCACCAGGUACGGAUACCAGCUAUAGGUACAUGUCAGGACAUGAGGAUCACCCAUGUGGUAGCCCUUGGCAGCUGUACCUGGUGC | 0.0175 µM | 0.0272 µM |  |  |
| AGACAUGAGGAUCACCCAUGUAGUACGGAUACCAGAUCCAGAUGUAUCCCUUGGCAGCUGUGGUACAGCGUUGCAACGCUCCUAG | 0.016 µM | 0.0153 µM |  |  |
| AGUACUCGAACGGAUACCAGCCGGACAUGAGGAUCACCCAUGUCCUACCAUGUUUCGGUUGGCCCUUGGCAGCCGUUCGUGUACA |  |  | 0.425 µM | 0.0304 µM |
| UUUGAUAGGACAGAUACCAGCGUGUUGUAGAACAUGAGGAUCACCCAUGUAGUGAUCAAGCGCCCUUGGCAGCUGGUUUGUUAGG |  |  | 0.17 µM | 0.0826 µM |
| UUUGCACAUGAGGAUCACCCAUGUACAGAUACCAGCCUCAUCUACGGCCCUUGGCAGCUGAGACAAUGGUGACAUGAUGGGCUUU | 0.0121 µM | 0.0326 µM |  |  |
| ACAUGAACAUGAGGAUCACCCAUGUGGGAUACCAGCGUGUAUGAGCGCCCUUGGCAGCUCAUGACAUGAGGAUCACCCAUGUUGG | 0.262 µM | 0.453 µM |  |  |
| AACAUGAGGAUCACCCAUGUCAUGUUGGAUACCAGCCAAUAAUAAGGCCCUUGGCAGCUAUAGAUCGAUGAUCCAUGAGGAUCAC | 0.0345 µM | 0.0253 µM |  |  |
| AUCGUACCUGAUGAUACCAGCAUGUGAUCGUAACAUGAGGAUCACCCAUGUAAUCAGUGAUGCCCUUGGCAGCAUGAUCGGUACA |  |  | 0.0977 µM | 0.0205 µM |
| AAGCAGGGUGUAAAAUAAAUAAUCACUGAUACCAGACUAUGAGAUGUCCCUUGGCAGCAGAAACAUGAGGAUCACCCAUGUAAUA | 0.0227 µM | 0.0323 µM |  |  |
| AUCGUACCUGGUGAUACCAGCAAUUGCUCGUGACAUGAGGAUCACCCAUGUGACCAGUGAUGCCCUUGGCAGCAUGGUCGGUGCA |  |  | 0.0687 µM | 0.0272 µM |
| AAAACACAUGAGGAUCACCCAUGUCAUGAUACCAGUCCACAUGAGGACCCUUGGCAGCAUAAAAUGGGUAACAUGAGGAUAACCC | 0.0296 µM | 0.0828 µM |  |  |
| UUUUAAAGCAUGGCGUAUCGGAAAACCGAUACCAGUACAGAAAUGUACCCUUGGCAGCGGAAUUUUACAUGAGGAUCACCCAUGU | 0.0131 µM | 0.0434 µM |  |  |
| UCGUCCUCCGCAAGGAGGAGGAGUUGCGAUACCAGCACGGUAACGUGCCCUUGGCAGCGCACAUGAGGAUCACCCAUGUGGUGUU | 0.214 µM | 0.489 µM |  |  |
| UGUAACAUGAGGAUCACCCAUGUGCACGAUACCAGCUUAUUGAUAGGCCCUUGGCAGCGUAUGCGGAAGCUGUAUAAUAUAUAUC |  |  | 0.0113 µM | 0.0127 µM |
| ACAUGAGGAUCACCCAUGUAACGUCUUGAUACCAGACGAGAAGUAGUCCCUUGGCAGCAAAUACGUGAGGGUCACACAUGUGUAA | 0.0234 µM | 0.0615 µM |  |  |
| UGUUUGGUGCGCGAGUGUUGGAUGAUUGAUACCAGUGAAGAAGAGCGCCCUUGGCAGCGAAUCCUAACAUGAGGAUCACCCAUGU |  |  | 0.0508 µM | 0.0676 µM |
| UAUUUUGGGCGCGAGCCCGGGAUAAUUGAUACCAGUGAAGAAGAGCGCCCUUGGCAGCGAAUCCUAACAUGAGGAUCACCCAUGU |  |  | 0.0475 µM | 0.06 µM |

| Sequence | apparent Kd [1] | apparent Kd [2] | apparent Kd [3] | apparent Kd [4] |
| --- | --- | --- | --- | --- |
| AGCCCUGUACUAGAUACCAGCUACAUGAGGAUCACCCAUGUGCGUCAAGACUGACUGUGUGGCCCUUGGCAGCUGCUCGCAUGUA | 0.146 µM | 0.208 µM |  |  |
| ACGAACGAUAGUGAUACCAGACGUACAUGAGGAUCACCCAUGUUGUAAACAUGGUUAAUAGUCCCUUGGCAGCACGAUAAGUUCG | 0.575 µM | 0.499 µM |  |  |
| UUUGCACAUGAGGAUCACCCAUGUACAGAUACCAGCCUCAUCUACGGCCCUUGGCAGCUGAGACAAUGGUGACGUGACGGGCUUU | 0.0117 µM | 0.0282 µM |  |  |
| AAUAAGUACUUUGAUACCAGCCUGCCAUCAUGCUAAUUUACAUGAGGAUCACCCAUGUUAGGCCCUUGGCAGCAAAGUGCAAUAA | 0.0125 µM | 0.0256 µM |  |  |
| ACGACGCAUAGUGAUACCAGUAGAACAUGAGGAUCACCCAUGUCUGUGACGCACCACCUCUGCCCUUGGCAGCACUAUGCGUCAG |  |  | 0.0227 µM | 0.0229 µM |
| UUACGAGGCUAUCCACUUUGAUUUUGUGAUACCAGAAUAAUUUUAUUCCCUUGGCAGCAUGACAUGAGGAUCACCCAUGUGUCUU |  |  | 0.038 µM | 0.0617 µM |
| UUAAGAGGCUAUCAAAUUUGAUUUUGUGAUACCAGAAUAAUUUUAUUCCCUUGGCAGCAUGACAUGAGGAUCACCCAUGUGUCUU |  |  | 0.0354 µM | 0.0302 µM |
| UGGUUUGUGAUGGAUACCAGCAGAGAAAACGUUUAUCCUAACAUGAGGAUCACCCAUGUAUGCCCUUGGCAGCUGUUGUGGGCUG | 0.036 µM | 0.0389 µM |  |  |
| GUCAGUAGAACAGAUACCAGUCAAAGGCUGUGAUCUCAUAACAUGAGGAUCACCCAUGUUGACCCUUGGCAGCUGUGGGCGAGGG | 0.0452 µM | 0.391 µM |  |  |
| UGUAACAUGAGGAUCACCCAUGUGAGUGAUACCAGAUUAGUAUUAGUCCCUUGGCAGCACGUUGGGCGAGUGUAUAGUCUAUGCG |  |  | 0.147 µM | 0.113 µM |
| AUCGUACCUGAUGAUACCAGCAUGUGCUCGUAACAUGAGGAUCACCCAUGUGAUCAGUGAUGCCCUUGGCAGCAUGAUCGGUGCA |  |  | 0.169 µM | 0.0193 µM |
| UGUAAAAUAACAGAUACCAGCGUGUUAUAAAACAUGAGGAUCACCCAUGUAGUGAUCAAGCGCCCUUGGCAGCUGGUAUUUUAUG |  |  | 0.16 µM | 0.129 µM |
| AGACAUGAGGAUCACCCAUGUAGCAUGGAUACCAGAUGUAGAUUAGUCCCUUGGCAGCUGUGGUGAAGUGAUGCAUUGCUCCUAG | 0.0632 µM | 0.0616 µM |  |  |
| UACAUGAGGAUCACCCAUGUAUACAUGGAUACCAGCGACAAUGGGCGCCCUUGGCAGCUAGUGGAUGGAGGGUGGCCACAGUACU | 0.0703 µM | 0.0718 µM |  |  |
| UACAUGAGGAUCACCCAUGUAUGAAUAGAUACCAGCGAAAAUAAGCGCCCUUGGCAGCUAGUGAAUAAAGGGUGGGUAAAAUAAU | 0.00918 µM | 0.0199 µM |  |  |
| CAAACAUGAGGAUCACCCAUGUAAUCAGAUACCAGUGACGAAAGUCACCCUUGGCAGCUGAGUACAUUAGUUCUAAGGUGUUUGA | 0.0446 µM | 0.0502 µM |  |  |
| UAUAUGGUGAUGGAUACCAGCAGAGAAAACGUUUAUCCUAACAUGAGGAUCACCCAUGUAUGCCCUUGGCAGCUGUUGUUAUAUA | 0.0379 µM | 0.0297 µM |  |  |
| UGACAUUGCUGCGAUACCAGACAUGAGGAUCACCCAUGUACCAAGGUACGAAAAUAACAUGUCCCUUGGCAGCGCAGCAAUGUCU | 0.0126 µM | 0.254 µM |  |  |
| AUACACCUCGUCCAGGCAAUCUUUAGUGAUACCAGCUAACUCCGUGGCCCUUGGCAGCACAUGAGGAUCACCCAUGUGCGACAUC | 0.0111 µM | 0.0118 µM |  |  |
| UACAUGAGGAUCACCCAUGUGGCGGAUGAUACCAGUAUGGUGACAUACCCUUGGCAGCAUGCUAUGAGGAUCACCCAUGUGUGCA | 0.0853 µM | 0.166 µM |  |  |
